# Active and inactive are the calls of the source.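 Rule for the calls, unless noted: active = viability loss from added drug above about 55%, and viability with drug at most 40%, in both replicates (limit read from the data, passing the limit was not always enough); inconclusive = both conditions met in only one replicate; inactive = neither replicate meets both conditions.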
# Assays:
# [1] = Her2 expression decrease, cell viability multiplex – SKBR3 breast tumor cells, AlphaScreen, ATP viability, primary screen (AID 461;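 active = Her2 level under about 52% in both replicate screens, with viability over 70% of control, limit read from the data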;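 for Her2 level: lower value means less Her2 protein in the cells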;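 for viability: percent of carrier control wells set as 100% viability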); conditions: SKBR3 Her2 protein level, 18-24 h, measured here: SKBR3 viability, ATP luminescence, at 10 µM
# [2] = molecular target: Receptor tyrosine-protein kinase erbB-2 (Homo sapiens) (UniProt P04626); test: as above; conditions: 18-24 h, at 10 µM, stronger effect = lower value
# Sequence of Receptor tyrosine-protein kinase erbB-2 (Homo sapiens) (P04626 whole entry, looked up): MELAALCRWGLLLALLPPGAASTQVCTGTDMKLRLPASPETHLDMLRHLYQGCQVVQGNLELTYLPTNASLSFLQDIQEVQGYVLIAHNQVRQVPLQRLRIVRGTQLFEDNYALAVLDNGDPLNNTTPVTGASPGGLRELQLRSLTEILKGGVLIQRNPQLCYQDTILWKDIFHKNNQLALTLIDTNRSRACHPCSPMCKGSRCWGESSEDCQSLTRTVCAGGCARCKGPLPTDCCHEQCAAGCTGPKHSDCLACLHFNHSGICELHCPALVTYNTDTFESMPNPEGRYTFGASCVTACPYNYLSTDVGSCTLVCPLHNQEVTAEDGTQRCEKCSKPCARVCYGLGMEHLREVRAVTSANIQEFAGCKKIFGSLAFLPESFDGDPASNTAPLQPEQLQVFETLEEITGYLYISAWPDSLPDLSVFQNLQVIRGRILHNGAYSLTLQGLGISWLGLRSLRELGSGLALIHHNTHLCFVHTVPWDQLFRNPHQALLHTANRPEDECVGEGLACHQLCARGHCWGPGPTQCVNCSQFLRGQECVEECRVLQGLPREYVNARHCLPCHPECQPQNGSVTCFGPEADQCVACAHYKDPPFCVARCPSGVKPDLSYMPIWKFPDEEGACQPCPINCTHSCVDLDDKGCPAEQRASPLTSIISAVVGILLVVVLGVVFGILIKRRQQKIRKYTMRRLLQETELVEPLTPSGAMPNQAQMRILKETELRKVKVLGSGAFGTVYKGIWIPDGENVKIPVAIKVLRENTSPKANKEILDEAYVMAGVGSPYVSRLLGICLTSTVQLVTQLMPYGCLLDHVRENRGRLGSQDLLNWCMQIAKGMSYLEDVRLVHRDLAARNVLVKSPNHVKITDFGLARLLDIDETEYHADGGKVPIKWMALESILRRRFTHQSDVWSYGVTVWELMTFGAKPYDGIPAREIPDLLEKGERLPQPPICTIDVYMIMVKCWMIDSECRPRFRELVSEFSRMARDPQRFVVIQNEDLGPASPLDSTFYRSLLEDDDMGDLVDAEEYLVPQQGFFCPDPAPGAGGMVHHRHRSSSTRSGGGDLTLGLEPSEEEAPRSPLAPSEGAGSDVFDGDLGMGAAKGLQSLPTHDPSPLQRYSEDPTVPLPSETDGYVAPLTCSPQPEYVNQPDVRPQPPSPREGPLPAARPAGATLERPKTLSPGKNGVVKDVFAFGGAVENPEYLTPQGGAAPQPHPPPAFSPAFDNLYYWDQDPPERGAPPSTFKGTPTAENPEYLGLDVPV
# [3] = reduced viability of SK-BR-3 breast cancer cells – cell-based, 24 h, human, pilot screen (AID 572;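 active = viability at or below 10% of carrier control in both of two separate runs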;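 note: compound exposure lasted between 18 and 24 h rather than exactly 24 h; 100% = carrier-treated control wells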); conditions: SK-BR-3 viability, CellTiter-Glo luminescence, at 10 µM, stronger effect = lower value
# [4] = HUVEC growth inhibition – cell-based, human, primary screen (AID 575;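 active = viability at or below 30% in both replicate assays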;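 note: 100% = median of untreated cell wells with 0.1% DMSO on each plate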); conditions: HUVEC proliferation, CellTiter-Glo luminescence, 72 h; at 10 µM; stronger effect = lower value
# Outline: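 System: primary human umbilical vein endothelial cells; Quantity: 1250 endothelial cells in each well; Buffer or medium: supplemented EBM, 2% fetal bovine serum; Doses: one dose, 10 µM final, 0.1% DMSO; Incubation: 72 h compound incubation; Technique: ATP-based CellTiter-Glo luminescent read; Evaluation: percent of median DMSO-control luminescence; Controls: vehicle and MePR control wells.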
# [5] = H69AR cell proliferation blockers – human, duplicate replicates, primary screen (AID 580;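 active = viability at or under a set limit in both replicates, limit being median viability minus 3 SD, cut at about 48% in these data, passing the limit was not always enough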;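 note: 100% = mean luminescence of untreated wells and 0% = no signal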); conditions: H69AR lung tumor cells viability, ATP luminescence, 72 h; at 10 µM; stronger effect = lower value
# [6] = MRP1 drug-resistance reversers in H69AR cells – cell-based, doxorubicin co-treatment, pilot screen (AID 601); conditions: CellTiter-Glo, 72 h, at 10 µM; for differential viability (reversal): stronger effect = higher value
# [7] = yeast transport mutant growth inhibition pilot in 384-well plates, post-Golgi transport modulator project (AID 636; in the data active = inhibition above about 31%); conditions: absorbance 615 nm, about 18 h, stronger effect = higher value
# [8] = growth suppression of yeast trafficking mutant, preliminary HTS, modulators of trafficking downstream of Golgi apparatus project, 1536-format plate, OD 615 nm (AID 637; in the data active = inhibition above about 30%); conditions: yeast transport mutant growth, absorbance 615 nm, 18 h; stronger effect = higher value
# [9] = H69AR cells + 2 uM doxorubicin, measured here: viability with 2 uM doxorubicin, stronger effect = lower value
# [10] = H69AR cells, compound alone cytotoxicity
Structure (SMILES),viability [1],Her2 level [2],viability [3],viability [4],viability [5],differential viability (reversal) ([6]; H69AR cells + 2 uM doxorubicin),"viability [6, 9]","viability [6, 10]",inhibition [7],inhibition [8]
CCn1nc(CC(=O)Nc2nnc(CC(=O)N3CCCCC3)s2)c2ccccc2c1=O,96%,102% (inactive),96% (inactive),84.4% (inactive),97.5% (inactive),4.77% (inactive),92.7%,97.5%,-0.52% (inactive),-4.83% (inactive)
Nc1c(S(=O)(=O)c2cccs2)c2nc3ccccc3nc2n1CC1CCCO1 (stereo not given),79.5%,89.5% (inactive),79.5% (inactive),85.2% (inactive),85.9% (inactive),4.9% (inactive),81%,85.9%,-2.21% (inactive),-1.33% (inactive)
COc1cc(C(=O)N2CCC(c3nc(-c4cccnc4)no3)CC2)cc(OC)c1OC,96%,110% (inactive),96% (inactive),110% (inactive),93.9% (inactive),11.1% (inactive),82.8%,93.9%,-2.16% (inactive),6% (inactive)
C[C@@H]1C[C@H](O)c2cc(Cl)ccc2N1,104%,88.5% (inactive),104% (inactive),86.1% (inactive),87.1% (inactive),7.69% (inactive),79.4%,87.1%,-5.84% (inactive),-3.33% (inactive)
COc1ccc2nc(NC(=O)CSc3nnc(-c4ccoc4C)n3C)sc2c1,112%,106% (inactive),112% (inactive),80.2% (inactive),84.8% (inactive),9.45% (inactive),75.4%,84.8%,-6.13% (inactive),-3.87% (inactive)
CCOC(=O)c1[nH]c2ccc(C)cc2c1N=C(C)N(C)C,100%,89% (inactive),100% (inactive),96.5% (inactive),97.7% (inactive),6.32% (inactive),91.4%,97.7%,-0.66% (inactive),-5.32% (inactive)
CCOc1ccccc1CN1C(=O)c2ccccc2C1C(=O)NCC1CCCO1 (stereo not given),104%,104% (inactive),104% (inactive),98.3% (inactive),101% (inactive),-4.52% (inactive),105%,101%,-1.47% (inactive),-0.32% (inactive)
O=C(CN1CCC(NC(=O)c2ccc(F)cc2)CC1)NCc1ccccc1F,96.5%,98.5% (inactive),96.5% (inactive),91.5% (inactive),103% (inactive),3.44% (inactive),100%,103%,-5.6% (inactive),-0.63% (inactive)
CCC(C)NC(=O)C1(C)CCC(=O)N1Cc1ccccc1OC (stereo not given),100%,95% (inactive),100% (inactive),99.8% (inactive),95.3% (inactive),0.27% (inactive),95%,95.3%,-5.07% (inactive),1.31% (inactive)
COc1ccccc1NC(=O)CSc1nnc(-c2ccncc2)n1CC1CCCO1 (stereo not given),97%,91% (inactive),97% (inactive),103% (inactive),96.7% (inactive),6.53% (inactive),90.1%,96.7%,-5.33% (inactive),-3.81% (inactive)
COc1cc(NC(=O)NC(C)(C(F)(F)F)C(F)(F)F)cc(OC)c1OC,138%,106% (inactive),138% (inactive),91.1% (inactive),99.5% (inactive),-2.39% (inactive),102%,99.5%,-4.08% (inactive),11.3% (inactive)
O=C(C1CC1)N(Cc1ccco1)c1nc(-c2ccccc2)cs1,96.5%,108% (inactive),96.5% (inactive),81.4% (inactive),86.4% (inactive),1.75% (inactive),84.7%,86.4%,-5.6% (inactive),-8.36% (inactive)
c1nnc(NC2=NCCCCC2)s1,91.5%,112% (inactive),91.5% (inactive),109% (inactive),101% (inactive),2.23% (inactive),98.5%,101%,-2.16% (inactive),-7.5% (inactive)
O=C(O)c1c[nH]c2ccc(S(=O)(=O)N3CCN(c4ccc(F)cc4)CC3)cc2c1=O,93.5%,124% (inactive),93.5% (inactive),91.6% (inactive),93.7% (inactive),10.9% (inactive),82.8%,93.7%,0.53% (inactive),-6.45% (inactive)
CCn1c(=O)n(CC(=O)Nc2cc(OC)ccc2OC)c(=O)c2ccccc21,110%,77% (inactive),110% (inactive),86% (inactive),87.4% (inactive),17.7% (inactive),69.7%,87.4%,-0.66% (inactive),-0.32% (inactive)
Cn1c(SCC(N)=O)nnc1C1CCN(C(=O)NCc2ccccc2)CC1,88%,103% (inactive),88% (inactive),93.6% (inactive),88.3% (inactive),0.425% (inactive),87.8%,88.3%,-3.55% (inactive),-9.5% (inactive)
C1CCc2nnc(-c3nnc4n3CCCCC4)n2CC1,86.5%,99.5% (inactive),86.5% (inactive),104% (inactive),93% (inactive),6.52% (inactive),86.4%,93%,-1.28% (inactive),1.67% (inactive)
COc1ccc(OC)c(C2C3=C(CCCC3=O)Nc3c2c(=O)n(C)c(=O)n3C)c1 (stereo not given),106%,108% (inactive),106% (inactive),103% (inactive),102% (inactive),-5.08% (inactive),107%,102%,-2.24% (inactive),-0.33% (inactive)
CC(C)(Oc1ccc(Cl)cc1)C(=O)NC1CCSC1=O (stereo not given),101%,104% (inactive),101% (inactive),90.3% (inactive),114% (inactive),19.5% (inactive),94.6%,114%,0.27% (inactive),-9.52% (inactive)
CCn1c(C)nc2cc(C(=O)OCCC(F)(F)F)ccc21,100%,112% (inactive),100% (inactive),108% (inactive),89.8% (inactive),-3.94% (inactive),93.7%,89.8%,-2.44% (inactive),7.67% (inactive)
Cc1cc(Cl)c(S(=O)(=O)NC2CCCCC2)cc1OCC(=O)Nc1nncs1,107%,88% (inactive),107% (inactive),86.5% (inactive),90.1% (inactive),-3.42% (inactive),93.6%,90.1%,-4.74% (inactive),-3.17% (inactive)
S=c1[nH]nc(-c2ccco2)n1-c1cccc2ccccc12,102%,98.5% (inactive),102% (inactive),78.5% (inactive),96.9% (inactive),3.69% (inactive),93.2%,96.9%,-0.54% (inactive),14.6% (inactive)
COc1ccc2c(c1)OC(O)(C(F)F)CC2=O (stereo not given),116%,107% (inactive),116% (inactive),102% (inactive),93.5% (inactive),2.35% (inactive),91.2%,93.5%,-1.04% (inactive),-2% (inactive)
COC(=O)c1c(NC(=O)c2ccc(S(=O)(=O)N3CCOCC3)cc2)sc2c1CCN(C)C2,96%,106% (inactive),96% (inactive),94.8% (inactive),90% (inactive),-5.3% (inactive),95.3%,90%,-5.26% (inactive),-7.46% (inactive)
CC(C)C(=O)Nc1ccc2c(c1)nc1n2CCSC1,104%,95% (inactive),104% (inactive),111% (inactive),95.4% (inactive),10.4% (inactive),85%,95.4%,-0.78% (inactive),-6.83% (inactive)
O=P(O)(O)c1ccccc1OCCOCCOc1ccccc1P(=O)(O)O,101%,89.5% (inactive),101% (inactive),111% (inactive),92% (inactive),5.91% (inactive),86.1%,92%,-6.08% (inactive),0.5% (inactive)
Cc1cc(C)cc(NC(=O)C2CCCN(c3nccc(C)n3)C2)c1 (stereo not given),85%,101% (inactive),85% (inactive),84% (inactive),104% (inactive),12.9% (inactive),91.1%,104%,0.91% (inactive),-5.25% (inactive)
CCOc1cc2[nH]c(=O)n(CCCCC(=O)N3CCCCCC3)c(=O)c2cc1OCC,90%,87.5% (inactive),90% (inactive),91.6% (inactive),76.8% (inactive),2.38% (inactive),74.4%,76.8%,-3.29% (inactive),-0.36% (inactive)

# Reference: PubChem BioAssay
